Laboratory results taken from ChEMBL document CHEMBL1147877, “Synthesis of novel triheterocyclic thiazoles as anti-inflammatory and analgesic agents” (2007).

Tests used:
Mus musculus [1] = test: Acute toxicity in Albino mouse at 100 mg/kg after 24 hrs; format: functional, organism-based; design: dose 100 mg/kg
Summary of the method: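 Albino mice (20–25 g), fasted overnight, dosed across 1000–100 mg/kg body weight and watched for 24 h for signs of acute toxicity, e.g. raised or lowered motor activity, tremors, convulsion, sedation, lacrimation.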

Rattus norvegicus [2] = test: Antiinflammatory activity in rat assessed as inhibition of formalin-induced paw oedema at 100 mg/kg, ip after 12 hrs; format: functional; conditions: route intraperitoneal
Summary of the method: (§1)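 Albino rats of either sex, six per group, with plain 2% CMC as control. Formalin injected into the paw to induce oedema. Paw volume measured by plethysmograph (mercury displacement) immediately after injection (0 h), then at 0.5, 1, 2, 4, 8, 12 and 24 h. Results given as % inhibition of inflammation. P < 0.05 taken as significant.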

Rattus norvegicus [3] = test: Antiinflammatory activity in rat assessed as inhibition of formalin-induced paw oedema at 100 mg/kg, ip after 1 hr; format: functional; conditions: route intraperitoneal; summary of the method: as §1
Rattus norvegicus [4] = test: Antiinflammatory activity in rat assessed as inhibition of formalin-induced paw oedema at 100 mg/kg, ip after 0.5 hrs; format: functional; conditions: route intraperitoneal; summary of the method: as §1
Rattus norvegicus [5] = test: Antiinflammatory activity in rat assessed as inhibition of formalin-induced paw oedema at 100 mg/kg, ip; format: functional; conditions: route intraperitoneal; summary of the method: as §1
Mus musculus [6] = test: Analgesic activity in Albino mouse assessed as inhibition of acetic acid-induced writhing responses at 100 mg/kg, po; design: scale not given: the % may be the effect or the level left
Rattus norvegicus [7] = test: Antiinflammatory activity in rat assessed as inhibition of formalin-induced paw oedema at 100 mg/kg, ip after 4 hrs; format: functional; conditions: route intraperitoneal; summary of the method: as §1
Rattus norvegicus [8] = test: Antiinflammatory activity in rat assessed as inhibition of formalin-induced paw oedema at 100 mg/kg, ip after 24 hrs; format: functional; conditions: route intraperitoneal; summary of the method: as §1
Rattus norvegicus [9] = test: Antiinflammatory activity in rat assessed as inhibition of formalin-induced paw oedema at 100 mg/kg, ip after 8 hrs; format: functional; conditions: route intraperitoneal; summary of the method: as §1
Rattus norvegicus [10] = test: Antiinflammatory activity in rat assessed as inhibition of formalin-induced paw oedema at 100 mg/kg, ip after 2 hrs; format: functional; conditions: route intraperitoneal; summary of the method: as §1

Compound: O=c1cc(CNc2nc(-c3cc4cc(Br)ccc4oc3=O)cs2)c2ccc(Cl)cc2[nH]1
- Activity (Mus musculus [1]): Not toxic
- inhibition in vivo at 100 mg/kg (Rattus norvegicus [2]): 23.2%
- inhibition in vivo at 100 mg/kg (Rattus norvegicus [3]): 5.8%
- inhibition in vivo at 100 mg/kg (Rattus norvegicus [4]): 5.26%
- inhibition in vivo at 100 mg/kg (Rattus norvegicus [5]): 2.4%
- Activity (Mus musculus [6]): 64.94%
- inhibition in vivo at 100 mg/kg (Rattus norvegicus [7]): 13.3%
- inhibition in vivo at 100 mg/kg (Rattus norvegicus [8]): 18.4%
- inhibition in vivo at 100 mg/kg (Rattus norvegicus [9]): 24.5%
- inhibition in vivo at 100 mg/kg (Rattus norvegicus [10]): 9.09%

Compound: CC(=O)Oc1ccccc1C(=O)O [ASPIRIN]
- inhibition in vivo at 100 mg/kg (Rattus norvegicus [2]): 22.2%
- inhibition in vivo at 100 mg/kg (Rattus norvegicus [3]): 17.1%
- inhibition in vivo at 100 mg/kg (Rattus norvegicus [4]): 9.76%
- inhibition in vivo at 100 mg/kg (Rattus norvegicus [5]): 5.97%
- Activity (Mus musculus [6]): 81.56%
- inhibition in vivo at 100 mg/kg (Rattus norvegicus [7]): 49.9%
- inhibition in vivo at 100 mg/kg (Rattus norvegicus [8]): 17.4%
- inhibition in vivo at 100 mg/kg (Rattus norvegicus [9]): 39.7%
- inhibition in vivo at 100 mg/kg (Rattus norvegicus [10]): 29.9%

Compound: O=c1cc(CNc2nc(-c3cc4ccccc4oc3=O)cs2)c2cc(Cl)ccc2[nH]1
- Activity (Mus musculus [1]): Not toxic

Compound: O=c1cc(CNc2nc(-c3cc4cc(Br)cc(Br)c4oc3=O)cs2)c2cc(Cl)ccc2[nH]1
- Activity (Mus musculus [1]): Not toxic
- inhibition in vivo at 100 mg/kg (Rattus norvegicus [2]): 14.4%
- inhibition in vivo at 100 mg/kg (Rattus norvegicus [3]): 13.8%
- inhibition in vivo at 100 mg/kg (Rattus norvegicus [4]): 6.75%
- inhibition in vivo at 100 mg/kg (Rattus norvegicus [5]): 2.85%
- Activity (Mus musculus [6]): 48.7%
- inhibition in vivo at 100 mg/kg (Rattus norvegicus [7]): 29.8%
- inhibition in vivo at 100 mg/kg (Rattus norvegicus [8]): 9.35%
- inhibition in vivo at 100 mg/kg (Rattus norvegicus [9]): 21.9%
- inhibition in vivo at 100 mg/kg (Rattus norvegicus [10]): 17.8%

Compound: O=c1cc(CNc2nc(-c3cc4cc(Br)cc(Br)c4oc3=O)cs2)c2ccc(Cl)cc2[nH]1
- Activity (Mus musculus [1]): Not toxic
- inhibition in vivo at 100 mg/kg (Rattus norvegicus [2]): 18.7%
- inhibition in vivo at 100 mg/kg (Rattus norvegicus [3]): 12.6%
- inhibition in vivo at 100 mg/kg (Rattus norvegicus [4]): 3.27%
- inhibition in vivo at 100 mg/kg (Rattus norvegicus [5]): 2.89%
- Activity (Mus musculus [6]): 78.22%
- inhibition in vivo at 100 mg/kg (Rattus norvegicus [7]): 34.5%
- inhibition in vivo at 100 mg/kg (Rattus norvegicus [8]): 10.6%
- inhibition in vivo at 100 mg/kg (Rattus norvegicus [9]): 41.5%
- inhibition in vivo at 100 mg/kg (Rattus norvegicus [10]): 13%

Compound: Cc1cccc2c(CNc3nc(-c4cc5ccccc5oc4=O)cs3)cc(=O)[nH]c12
- Activity (Mus musculus [1]): Not toxic

Compound: O=c1cc(CNc2nc(-c3cc4ccccc4oc3=O)cs2)c2ccc(Cl)cc2[nH]1
- Activity (Mus musculus [1]): Not toxic

Compound: Cc1cccc2c(CNc3nc(-c4cc5cc(Br)ccc5oc4=O)cs3)cc(=O)[nH]c12
- Activity (Mus musculus [1]): Not toxic
- inhibition in vivo at 100 mg/kg (Rattus norvegicus [2]): 24.1%
- inhibition in vivo at 100 mg/kg (Rattus norvegicus [3]): 8.76%
- inhibition in vivo at 100 mg/kg (Rattus norvegicus [4]): 3.12%
- inhibition in vivo at 100 mg/kg (Rattus norvegicus [5]): 1.6%
- Activity (Mus musculus [6]): 35.05%
- inhibition in vivo at 100 mg/kg (Rattus norvegicus [7]): 14.5%
- inhibition in vivo at 100 mg/kg (Rattus norvegicus [8]): 16.9%
- inhibition in vivo at 100 mg/kg (Rattus norvegicus [9]): 18.5%
- inhibition in vivo at 100 mg/kg (Rattus norvegicus [10]): 9.19%

Compound: O=c1cc(CNc2nc(-c3cc4cc(Br)ccc4oc3=O)cs2)c2cc(Cl)ccc2[nH]1
- Activity (Mus musculus [1]): Not toxic
- inhibition in vivo at 100 mg/kg (Rattus norvegicus [2]): 15.6%
- inhibition in vivo at 100 mg/kg (Rattus norvegicus [3]): 4.42%
- inhibition in vivo at 100 mg/kg (Rattus norvegicus [4]): 4.11%
- inhibition in vivo at 100 mg/kg (Rattus norvegicus [5]): 3.03%
- Activity (Mus musculus [6]): 88.89%
- inhibition in vivo at 100 mg/kg (Rattus norvegicus [7]): 19.8%
- inhibition in vivo at 100 mg/kg (Rattus norvegicus [8]): 9.08%
- inhibition in vivo at 100 mg/kg (Rattus norvegicus [9]): 28.6%
- inhibition in vivo at 100 mg/kg (Rattus norvegicus [10]): 5.26%

Compound: Cc1cccc2c(CNc3nc(-c4cc5cc(Br)cc(Br)c5oc4=O)cs3)cc(=O)[nH]c12
- Activity (Mus musculus [1]): Not toxic
- inhibition in vivo at 100 mg/kg (Rattus norvegicus [2]): 16.7%
- inhibition in vivo at 100 mg/kg (Rattus norvegicus [3]): 11.3%
- inhibition in vivo at 100 mg/kg (Rattus norvegicus [4]): 3.65%
- inhibition in vivo at 100 mg/kg (Rattus norvegicus [5]): 2.65%
- Activity (Mus musculus [6]): 62.73%
- inhibition in vivo at 100 mg/kg (Rattus norvegicus [7]): 22.7%
- inhibition in vivo at 100 mg/kg (Rattus norvegicus [8]): 9.78%
- inhibition in vivo at 100 mg/kg (Rattus norvegicus [9]): 33.7%
- inhibition in vivo at 100 mg/kg (Rattus norvegicus [10]): 16.3%
